Reference: ChEMBL document CHEMBL1143754, “2-Styrylchromones: novel strong scavengers of reactive oxygen and nitrogen species” (Bioorg Med Chem, 2007)
Calls of active or inactive are those of the source. The calls are words filed in the database; no cut-off is given here.

Experiments:
Type in all cases: functional
[1] = Superoxide radical scavenging activity by NBT reduction assay
Summary of the method: (§1)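 Superoxide generated by NADH/PMS at room temperature. Final: NADH 166 µM, NBT 43 µM, PMS 2.7 µM in 19 mM phosphate pH 7.4; compounds in DMSO. NBT reduction to diformazan followed at 560 nm for 2 min. % inhibition. Propyl gallate control. Four experiments in triplicate.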

[2] = Hydrogen peroxide scavenging activity by assessed as inhibition of lucigenin oxidation
Summary of the method: (§2)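 Chemiluminescence assay of H2O2-induced lucigenin oxidation, 37 °C, 50 mM Tris-HCl pH 7.4. Final concentrations: lucigenin 0.8 mM, 1% H2O2. Compounds in DMSO at various concentrations. Signal read right after the plate goes into the reader. Reported as % inhibition of lucigenin oxidation. Ascorbic acid as positive control. Four experiments, each in triplicate.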

[3] = Hypochlorous acid scavenging activity assessed as inhibition of DHR oxidation
Summary of the method: (§3)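 HOCl made fresh by bringing 1% NaOCl to pH 6.2 with H2SO4, quantified at 235 nm. Final: DHR 5 µM, HOCl 5 µM in 100 mM phosphate pH 7.4, compounds in ethanol. Run at 37 °C; rhodamine 123 fluorescence (ex 485/em 528 nm) read immediately. % inhibition of DHR oxidation. Lipoic acid control. Four experiments in triplicate.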

[4] = Singlet oxygen scavenging activity by assessed as inhibition of DHR oxidation
Summary of the method: (§4)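 Singlet oxygen from thermal breakdown of the endoperoxide NDPO2 (1 mM final), with histidine 10 mM and DHR 50 µM in 100 mM phosphate pH 7.4. Compounds in DMSO. After 30 min at 37 °C, rhodamine 123 fluorescence (ex 485/em 528 nm). % inhibition of DHR oxidation. Penicillamine control. Four experiments in triplicate.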

[5] = Nitric oxide scavenging activity assessed as inhibition of DAF2 oxidation
Summary of the method: (§5)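 NOC-5 (10 µM final) as NO donor, DAF-2 5 µM in 50 mM KH2PO4 pH 7.4, compounds in DMSO. After 30 min at 37 °C, DAF-2T fluorescence read (ex 485/em 528 nm). Value is % inhibition of DAF-2 oxidation. Rutin control.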

[6] = Peroxynitrite scavenging activity assessed as inhibition of DHR oxidation
Summary of the method: (§6)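 Buffer of 90 mM NaCl, 50 mM Na3PO4, 5 mM KCl, pH 7.4, with 100 µM DTPA. Final: DHR 5 µM, ONOO− 600 nM, compounds in DMSO. 37 °C, fluorescence (ex 485/em 528 nm) after 2 min. % inhibition of DHR oxidation. Ebselen control. Four experiments in triplicate.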

[7] = Peroxynitrite scavenging activity assessed as inhibition of DHR oxidation in presence of NaHCo3
Summary of the method: (§7)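 Parallel peroxynitrite set with 25 mM NaHCO3 added to mimic physiological CO2. Otherwise the same: 100 µM DTPA phosphate/NaCl/KCl buffer pH 7.4, DHR 5 µM, ONOO− 600 nM, compounds in DMSO. 37 °C, 2 min, fluorescence ex 485/em 528 nm. % inhibition of DHR oxidation. Four experiments in triplicate.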

[8] = Superoxide radical scavenging activity at 125 uM by NBT reduction assay; summary of the method: as §1
[9] = Hydrogen peroxide scavenging activity at 250 uM by assessed as inhibition of lucigenin oxidation; summary of the method: as §2
[10] = Peroxynitrite scavenging activity assessed as inhibition of DHR oxidation at 150 uM; summary of the method: as §6
[11] = Hypochlorous acid scavenging activity at 125 uM assessed as inhibition of DHR oxidation; summary of the method: as §3
[12] = Singlet oxygen scavenging activity at 200 uM assessed as inhibition of DHR oxidation; summary of the method: as §4
[13] = Nitric oxide scavenging activity assessed as inhibition of DAF2 oxidation at 100 uM; summary of the method: as §5
[14] = Peroxynitrite scavenging activity assessed as inhibition of DHR oxidation in presence of NaHCo3 at 150 uM; summary of the method: as §7
[15] = Peroxynitrite scavenging activity assessed as inhibition of DHR oxidation at 62 uM; summary of the method: as §6
[16] = Hypochlorous acid scavenging activity at 50 uM assessed as inhibition of DHR oxidation; summary of the method: as §3
[17] = Singlet oxygen scavenging activity at 100 uM assessed as inhibition of DHR oxidation; summary of the method: as §4
[18] = Peroxynitrite scavenging activity assessed as inhibition of DHR oxidation in presence of NaHCo3 at 62 uM; summary of the method: as §7
[19] = Nitric oxide scavenging activity assessed as inhibition of DAF2 oxidation at 250 uM; summary of the method: as §5
[20] = Singlet oxygen scavenging activity at 1 mM assessed inhibition of as DHR oxidation; summary of the method: as §4
[21] = Peroxynitrite scavenging activity assessed as inhibition of DHR oxidation at 500 uM; summary of the method: as §6
[22] = Peroxynitrite scavenging activity assessed as inhibition of DHR oxidation in presence of NaHCo3 at 500 uM; summary of the method: as §7
[23] = Singlet oxygen scavenging activity at 500 uM assessed as inhibition of DHR oxidation; summary of the method: as §4
[24] = Nitric oxide scavenging activity assessed as inhibition of DAF2 oxidation at 50 uM; summary of the method: as §5
[25] = Superoxide radical scavenging activity at 100 uM by NBT reduction assay; summary of the method: as §1
[26] = Hypochlorous acid scavenging activity at 25 uM assessed as inhibition of DHR oxidation; summary of the method: as §3
[27] = Singlet oxygen scavenging activity at 40 uM assessed as inhibition of DHR oxidation; summary of the method: as §4
[28] = Hypochlorous acid scavenging activity at 100 uM assessed as inhibition of DHR oxidation; summary of the method: as §3

Row | IC50 [1] | IC50 [3] | IC50 [4] | IC50 [5] | IC50 [6] | IC50 [7] | Compound | Activity [9] | also measured
1 | 80.4 µM | 16.9 µM | 4.9 µM | 0.24 µM | 0.26 µM | 0.51 µM | O=c1cc(/C=C/c2ccc(O)c(O)c2)oc2cccc(O)c12 | – | IC50 [2]: 48.9 µM
2 | – | 5.7 µM | 163 µM | 73.9 µM | 46.6 µM | 40.6 µM | O=c1cc(/C=C/c2ccccc2)oc2cc(O)cc(O)c12 | inactive | inhibition [8]: 27%
3 | – | – | – | – | – | – | O=c1cc(/C=C/c2ccccc2)oc2ccccc12 | inactive | inhibition [10]: 27%; Activity [8]: inactive; inhibition [11]: 10%; Activity [12]: inactive; Activity [13]: inactive; inhibition [14]: 27%
4 | – | 2.4 µM | – | – | – | – | O=C(O)CCCCC1CCSS1 (stereo not drawn) [LIPOIC ACID, ALPHA] | – | –
5 | – | – | – | – | – | – | O=c1cc(-c2ccccc2)oc2cccc(O)c12 | inactive | Activity [15]: inactive; Activity [8]: inactive; inhibition [16]: 17%; Activity [17]: inactive; Activity [13]: inactive; Activity [18]: inactive
6 | – | – | – | – | – | – | O=C1O[C@H]([C@@H](O)CO)C(O)=C1O [ASCORBIC ACID] | – | IC50 [2]: 626 µM
7 | 71.3 µM | 32.1 µM | 7.9 µM | 0.34 µM | 0.24 µM | 0.44 µM | O=c1cc(/C=C/c2ccc(O)c(O)c2)oc2ccccc12 | – | IC50 [2]: 183 µM
8 | 66.2 µM | 92 µM | 266 µM | – | 1.4 µM | 1.65 µM | O=c1cc(/C=C/c2ccc(O)cc2)oc2cc(O)ccc12 | inactive | inhibition [19]: 23%
9 | – | 72.3 µM | – | – | – | – | O=c1cc(/C=C/c2ccccc2)oc2cc(O)ccc12 | inactive | inhibition [8]: 40%; Activity [20]: inactive; Activity [19]: inactive; Activity [21]: inactive; Activity [22]: inactive
10 | – | – | 4.9 µM | – | – | – | CC(C)(S)[C@@H](N)C(=O)O [PENICILLAMINE] | – | –
11 | – | – | – | 3.66 µM | – | – | C[C@@H]1O[C@@H](OC[C@H]2O[C@@H](Oc3c(-c4ccc(O)c(O)c4)oc4cc(O)cc(O)c4c3=O)[C@H](O)[C@@H](O)[C@@H]2O)[C@H](O)[C@H](O)[C@H]1O [RUTIN] | – | –
12 | 51 µM | 18 µM | 10.1 µM | 0.29 µM | 0.3 µM | 0.61 µM | O=c1cc(/C=C/c2ccc(O)c(O)c2)oc2cc(O)ccc12 | – | IC50 [2]: 114 µM
13 | 77.7 µM | 8.5 µM | 183 µM | – | 1.25 µM | 1.21 µM | O=c1cc(/C=C/c2ccc(O)cc2)oc2cc(O)cc(O)c12 | – | inhibition [9]: 36%; inhibition [19]: 21%
14 | – | 146 µM | – | – | – | – | O=c1cc(-c2ccccc2)oc2cc(O)ccc12 [7-HYDROXYFLAVONE] | inactive | Activity [8]: inactive; Activity [20]: inactive; Activity [19]: inactive; Activity [21]: inactive; Activity [22]: inactive
15 | – | 3.9 µM | – | – | 188 µM | 140 µM | O=c1cc(-c2ccccc2)oc2cc(O)cc(O)c12 [CHRYSIN] | inactive | Activity [8]: inactive; Activity [23]: inactive; inhibition [19]: 20%
16 | – | – | – | – | – | – | O=c1cc(/C=C/c2ccccc2)oc2cccc(O)c12 | inactive | Activity [15]: inactive; Activity [8]: inactive; inhibition [16]: 17%; Activity [17]: inactive; Activity [24]: inactive; Activity [18]: inactive
17 | – | – | – | – | 1.04 µM | 0.98 µM | O=c1cc(/C=C/c2ccc(O)cc2)oc2cccc(O)c12 | – | Activity [25]: inactive; inhibition [9]: 40%; inhibition [26]: 29%; inhibition [27]: 29%; Activity [24]: inactive
18 | – | 3.9 µM | – | – | 76.1 µM | 21.2 µM | O=c1cc(-c2ccc(O)cc2)oc2cc(O)cc(O)c12 [APIGENIN] | inactive | inhibition [25]: 35%; inhibition [20]: 30%; Activity [19]: inactive
19 | 48.9 µM | 3.9 µM | 6.5 µM | 0.51 µM | 0.26 µM | 0.63 µM | O=c1cc(/C=C/c2ccc(O)c(O)c2)oc2cc(O)cc(O)c12 | – | IC50 [2]: 50.3 µM
20 | 24.6 µM | – | – | – | – | – | CCCOC(=O)c1cc(O)c(O)c(O)c1 [PROPYL GALLATE] | – | –
21 | – | – | 245 µM | – | 1.2 µM | 1.23 µM | O=c1cc(/C=C/c2ccc(O)cc2)oc2ccccc12 | inactive | inhibition [8]: 32%; inhibition [28]: 34%; inhibition [19]: 46%

Row | Compound | IC50 [1] | IC50 [3] | IC50 [4] | IC50 [5] | IC50 [6] | IC50 [7] | Activity [9] | also measured
22 | O=c1c(O)c(-c2ccc(O)c(O)c2)oc2cc(O)cc(O)c12 [QUERCETIN] | 47.3 µM | 1.1 µM | 5.3 µM | 1.95 µM | 0.26 µM | 0.44 µM | – | IC50 [2]: 785 µM
23 | O=c1cc(-c2ccc(O)c(O)c2)oc2cc(O)cc(O)c12 [LUTEOLIN] | 58.5 µM | 7.1 µM | 23.4 µM | 2.61 µM | 0.3 µM | 0.64 µM | – | IC50 [2]: 900 µM
24 | O=c1c2ccccc2[se]n1-c1ccccc1 [EBSELEN] | – | – | – | – | 0.91 µM | 4.63 µM | – | –
